Most compounds without a hit are left out; they make up all but 1.4% or so of the library.
Vif imaging = inhibitors of HIV Vif | AID 602346 | hit rate 0.35% among 340,000 | inhibition, % at 7.49 µM | HEK293T cells, Vif self-association by quenched fluorescence, imaging, 24 h; in the data active = inhibition above about 50%, passing the limit was not always enough
CDK5 inh = inhibitors of human CDK5/p35 kinase. Q00535+Q15078. Recombinant CDK5/p35, ADP-Glo luminescence, 60 min. inhibition, % at 10 µM. hit rate 0.01% among 330,000. AID 488839;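 active = highest replicate inhibition of at least 50% and at least 75% of replicates reaching 50%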
Target sequence (Q00535 whole entry, looked up): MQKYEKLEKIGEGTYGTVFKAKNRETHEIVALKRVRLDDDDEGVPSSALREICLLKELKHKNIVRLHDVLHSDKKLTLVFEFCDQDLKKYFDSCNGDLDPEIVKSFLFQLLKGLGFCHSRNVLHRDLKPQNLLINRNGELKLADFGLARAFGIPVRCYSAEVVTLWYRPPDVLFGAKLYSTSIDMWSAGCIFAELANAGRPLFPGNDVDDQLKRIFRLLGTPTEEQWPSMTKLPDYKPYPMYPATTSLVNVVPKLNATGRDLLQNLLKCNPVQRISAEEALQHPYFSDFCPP
Target sequence (Q15078 whole entry, looked up): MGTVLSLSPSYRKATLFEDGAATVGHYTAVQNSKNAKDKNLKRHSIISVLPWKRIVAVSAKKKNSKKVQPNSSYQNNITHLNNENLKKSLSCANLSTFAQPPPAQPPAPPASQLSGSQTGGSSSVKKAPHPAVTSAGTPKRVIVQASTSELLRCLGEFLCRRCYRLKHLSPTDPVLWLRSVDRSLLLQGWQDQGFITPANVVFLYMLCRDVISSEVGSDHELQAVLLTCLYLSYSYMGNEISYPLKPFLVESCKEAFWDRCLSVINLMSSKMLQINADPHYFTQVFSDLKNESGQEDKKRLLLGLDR
N-glyco inh = blocks N-linked glycosylation in D54 reporter cells; D54 ERlucT glycosylation luciferase reporter, 24 h; percent of 100 nM tunicamycin response; reporter increase, % at 12.5 µM; hit rate 0.23% among 360,000; AID 588692;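 active = mean luciferase reporter signal, scaled so untreated is 0 and the glycosylation-blocking control 100, at or above a set limit in every replicate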;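 note: luciferase carries N-glycosylation sites so blocking glycosylation raises the light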
CAL PDZ FP-1 = CAL PDZ (human) peptide binding inhibition. AID 602252. Q9HD26. purified CAL PDZ, TMR-peptide fluorescence polarization, 1 h. hit rate 0.92% among 300,000. inhibition, % at 24.9 µM;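 active = mean inhibition of at least 30% with at least half of replicates also reaching 30%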
PvdQ acylase = blocks Pseudomonas aeruginosa PvdQ acylase activity | inhibition, % at 10 µM | hit rate 0.063% among 340,000 | purified PvdQ acylase, fluorescence plate reader; in the data active = inhibition above about 30%, passing the limit was not always enough
CAL PDZ FP-2 = inhibitors of human CAL PDZ peptide binding; inhibition, % at 20 µM; Q9HD26; hit rate 0.02% among 330,000; AID 504414; purified CAL PDZ, TMR-peptide fluorescence polarization, 1 h;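 active = highest replicate inhibition of at least 40%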
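System: tagged CAL PDZ domain. Schedule: 1 h room-temperature incubation prior to read. Signal: fluorescence polarization (mP). Measure: percent inhibition from loss of millipolarization.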
Large screens that a line does not name were inactive; ! = not active in a repeat.

COc1cc(C(=O)NC2CCN(C)CC2)ccc1Nc1ncc2c(n1)N(CCc1ccccc1)CCC(=O)N2C	N-glyco inh 62
CCOc1ccc(CC(=O)Nc2sc(Cc3ccccc3)c(C)c2C(N)=O)cc1OCC	Vif imaging 58 (no result: CAL PDZ FP-1)
Cc1ccc2c(C)c(C(=O)N3CCCC(C(N)=O)C3)oc2c1C (stereo unspecified)	none
COCCn1c(=NC(=O)C2COc3ccccc3O2)sc2cc(S(N)(=O)=O)ccc21 (stereo unspecified)	none (no result: Vif imaging)
Cn1c(N)c(C(=O)CSc2nc(C3CC3)n(-c3ccccc3)n2)c(=O)n(C)c1=O	none
COC(=O)c1ccc(SC2CCCCC2)c([N+](=O)[O-])c1	Vif imaging 125
CC(C)NC(=O)Nc1cccc2c1O[C@H](CN(C)C(=O)NC1CCCCC1)[C@H](C)CN([C@H](C)CO)C2=O	none
CC1CC(C)C(=O)C(C(CC2CC(=O)NC(=O)C2)OC(=O)CC(=O)c2ccccc2)C1 (stereo unspecified)	none (no result: CAL PDZ FP-1)
COc1cc2c(cc1OC)/C(=C/C(=O)c1ccc(OC)c([N+](=O)[O-])c1)NCC2	Vif imaging 53.0
COCCCn1c(=O)c2ccccc2n(CC(=O)NC2CCCCC2)c1=O	none
CCOc1cc(-c2cc(-c3ccccc3)nc(N)c2C#N)ccc1O	N-glyco inh 37
O=C(COC(=O)C1CCC(=O)N1)Nc1cccc([N+](=O)[O-])c1 (stereo unspecified)	none (no result: CAL PDZ FP-1)
O=S(=O)(C/C(=C/CO)S(=O)(=O)c1ccccc1)c1ccccc1	Vif imaging 62.4
COC(=O)c1ccc(SCC(=O)NC2CCCC2)c([N+](=O)[O-])c1	Vif imaging inconclusive
COc1cc(C(=O)N2CCN(c3ccccn3)CC2)cc(OC)c1OC	CDK5 inh 89.0
COc1ccccc1C(CNC(=O)c1cccc(S(=O)(=O)N2c3ccccc3CC2C)c1)N(C)C (stereo unspecified)	none
Cc1ccccc1CNC(=O)C(C)Sc1ccccc1 (stereo unspecified)	none (no result: Vif imaging, CDK5 inh, CAL PDZ FP-1, PvdQ acylase, CAL PDZ FP-2)
O=C(O)CSC1CC(=O)N(c2ccc(Cl)cc2)C1=O (stereo unspecified)	none (no result: CAL PDZ FP-2)
Cc1ccc(NC(=O)/C=C/C(=O)O)c(NC(=O)c2ccccc2)c1	Vif imaging 53 (no result: CAL PDZ FP-1)
COC(=O)c1ccc(OCc2nn[nH]n2)cc1	CAL PDZ FP-1 61
CCC(C)c1ccccc1NC(=O)COC(=O)CCc1cc(OC)c(OC)c(OC)c1 (stereo unspecified)	CAL PDZ FP-1 83
S=C(Nc1ccc(-c2nc3ccccc3[nH]2)cc1)Nc1cccnc1	CAL PDZ FP-1 43
O=C(O)CSc1nc2c(c(C(F)(F)F)n1)CCc1ccccc1-2	none
CC#CC[N+](C)(CC#CC)CC(=O)c1ccccc1	CAL PDZ FP-1 58
CS(=O)(=O)c1ccc(Cl)c(NC(=O)c2ccc(-n3cncn3)c([N+](=O)[O-])c2)c1	none (no result: Vif imaging, CDK5 inh, CAL PDZ FP-1, PvdQ acylase, CAL PDZ FP-2)
CCCS(=O)(=O)NC(=O)C1(C)CCN(C(=O)c2cccc(OC(F)(F)F)c2)C1 (stereo unspecified)	none (no result: CDK5 inh, CAL PDZ FP-1, PvdQ acylase, CAL PDZ FP-2)
Nc1nc2c(nnn2Cc2ccc(Cl)c(Cl)c2)c(=O)[nH]1	none
CCOC1=C2[C@H](c3ccc(CC)cc3)N(S(=O)(=O)c3ccc(C)cc3)C[C@H]2C(C#N)(C#N)C(C#N)(C#N)C1	N-glyco inh 33 (no result: Vif imaging, CDK5 inh, CAL PDZ FP-1, PvdQ acylase, CAL PDZ FP-2)
CCCc1cc(=O)[nH]c(SCC(=O)Nc2sc3c(c2C(N)=O)CCCC3)n1	none
OCC[C@@H]1C[C@H](O)[C@@H](O)[C@@]2(OCCc3cc(Cl)ccc32)O1	none (no result: CDK5 inh, CAL PDZ FP-1, PvdQ acylase, CAL PDZ FP-2)
C=CCn1c(NC(=O)c2ccco2)nc2ccccc21	CAL PDZ FP-1 94, CAL PDZ FP-2 61
CCN1CCN(C(=S)Nc2ccsc2C(=O)OC)CC1	none
CCOc1ccc(OCC)c(S(=O)(=O)NCc2cccnc2)c1	none
Cc1ccc(-n2c(SCC(=O)Nc3ccc4c(c3)OCO4)nnc2-c2cccs2)cc1	Vif imaging 76
CCOC(=O)C1(CCOc2ccccc2)CCN(Cc2cnc(SC)nc2)CC1	CAL PDZ FP-1 46
CC(C)NC(=O)C(c1ccc(F)cc1)N(C(=O)CCC(=O)Nc1ccccn1)c1cccc(F)c1 (stereo unspecified)	Vif imaging 74
CC(=O)c1cccc(NC(=S)NC2CCCCCCC2)c1	none
C=C(C)CN(CC)C(=O)CSc1ccc(S(=O)(=O)N2CCN(Cc3ccccc3)CC2)cn1	CAL PDZ FP-1 69
COc1cc(-c2coc3c(C(=O)NCc4ccc(OC)c(OC)c4)cccc23)ccc1O	N-glyco inh 90.9 (no result: CDK5 inh, CAL PDZ FP-1, PvdQ acylase, CAL PDZ FP-2)
COc1cc(S(=O)(=O)Nc2ccccc2C(=O)N2CCCCC2)ccc1NC(C)=O	none (no result: CAL PDZ FP-1)
CC(C)CN(C(=O)COC(=O)CSc1ccccc1)c1c(N)n(Cc2ccccc2)c(=O)[nH]c1=O	Vif imaging 50
Cc1ccc(/C=C/C(=O)O)cc1S(=O)(=O)N1CCCc2ccccc21	none
CN(C)C(=O)CNc1ccn2nc(-c3cccc(Cl)c3)cc2n1	none (no result: CDK5 inh, CAL PDZ FP-1, PvdQ acylase, CAL PDZ FP-2)
CCN(CC)CCCNc1oc(-c2ccccc2[N+](=O)[O-])nc1C#N	none
Cc1cccc(NC(=O)CSc2nccn2Cc2ccco2)c1C	none (no result: Vif imaging)
Cc1ccc(Sc2ccc(S(=O)(=O)Nc3ccc(CC(=O)O)cc3)cc2)cc1C	none (no result: CAL PDZ FP-1)
C/C(=N\Nc1ccc(S(=O)(=O)N2CCCCC2)cn1)c1cccc(Br)c1	none (no result: CAL PDZ FP-1)
Cc1ccc(CSc2nc(N)cc(N)n2)cc1	none (no result: CAL PDZ FP-2)
CCN1/C(=C/C=C/c2oc3ccc(-c4ccccc4)cc3[n+]2CC)Oc2ccc(-c3ccccc3)cc21	Vif imaging 147, CAL PDZ FP-1 36
Cc1noc(C)c1COc1cccc(C(=O)OC(C)C#N)c1 (stereo unspecified)	CAL PDZ FP-1 73
COc1cc(S(=O)(=O)NCc2ccncc2)c(OC)cc1C	Vif imaging 51
CN(CC1CCCN(CCc2ccc(F)cc2)C1)C(=O)CCC(N)=O (stereo unspecified)	none
O=C(CNCC(=O)Nc1ccc(F)c(F)c1F)Nc1ccc(F)c(F)c1F	none (no result: CAL PDZ FP-2)
S=C(NC1CC1)N1CCc2ccccc2C1	Vif imaging 94.0 (no result: CAL PDZ FP-1)
CC(C)(C)OC(=O)N[C@H]1C=C[C@@H](OC(=O)CC(=O)OCC(F)(F)F)C1	none
O=[N+]([O-])c1ccc(N2CCN(S(=O)(=O)c3ccc(Cl)cc3)CC2)cc1NCC1CCCO1 (stereo unspecified)	Vif imaging 57
N#CCCN(C(=O)COC(=O)CNC(=O)c1cccs1)c1ccc(F)cc1	none (no result: CAL PDZ FP-1)
COc1cc2c(cc1OC)/C(=C/C(=O)c1cccc([N+](=O)[O-])c1)NCC2	none
Cc1cccc(C(=O)N=c2sccn2C)c1[N+](=O)[O-]	none
COCCn1c(C)cc(C2=NNC(=Nc3ccccc3)SC2)c1C	CAL PDZ FP-1 active (no result: Vif imaging)
COc1cc2[nH]c(=S)n(Cc3ccc(C)cc3)c(=O)c2cc1OC	CAL PDZ FP-1 39.8
CSc1nc2nc(Cl)c(Cl)nc2[nH]1	none (no result: Vif imaging, CDK5 inh, CAL PDZ FP-1, PvdQ acylase, CAL PDZ FP-2)
COc1ccc(NN=Nc2ccc([N+](=O)[O-])cc2)cc1	CAL PDZ FP-1 42
O=C(NCc1ccccc1)c1ccc(S(=O)(=O)N2CCCCCC2)cc1	Vif imaging 77 (no result: CDK5 inh, CAL PDZ FP-1, PvdQ acylase, CAL PDZ FP-2)
CC(C)Nc1ncnc2[nH]ncc12	none
CCCN(CC(=O)Nc1ccccc1OC)C(=O)c1cc(-c2ccccc2)nn1-c1ccccc1	none
COc1cc(NC(=S)Nc2ccccn2)cc(OC)c1	CAL PDZ FP-1 44
CCOC(=O)Cc1nc2ccccc2n(CC#N)c1=O	CAL PDZ FP-1 76

From PubChem BioAssay
